# ChEMBL document CHEMBL4513216, “Probing the Open Global Health Chemical Diversity Library for Multistage-Active Starting Points for Next-Generation Antimalarials” (ACS Infect Dis, 2020)
# Assay: Toxicity liver stage against HepG2, at 10uM
# Type: cell-based
# Design: test concentration 10 uM, cell line HepG2-A16-CD81EGFP
# Conditions: human, HepG2-A16-CD81EGFP cells; read-out: INHIBITION
# Outline: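 Uninfected HepG2-A16-CD81EGFP cells, 3 × 10^3 per well, 1536-well, plated on prespotted compound at 10 μM final, parasite-free screening media added to match infected plates; puromycin 10 μM positive, DMSO 0.5% negative; run in parallel with 48 h PbLuc assay at 37 °C, 5% CO2; viability by CellTiter-Glo luminescence, normalized to controls.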
row,SMILES,cytotoxicity at 10 µM
1,CN1CC2(CCN(Cc3cccnc3)CC2)c2cc(F)ccc21,14%
2,COc1cc2c(cc1OC)CN(C(=O)NCC1CCCO1)CC2 (stereo not given),-16%
3,Cc1cnc(CN(Cc2ccc(Cl)s2)C2CCN(C)C2)o1 (stereo not given),14.5%
4,COc1ccc2c(c1)OCC(CNC(=O)CCc1c(C)n[nH]c1C)C2 (stereo not given),-48.5%
5,Cc1cc(CN2CCC(C3CCN(CCc4ccccc4)CC3)C2)[nH]n1 (stereo not given),9.2%
6,OCC1CCCCN1CCn1ccnc1-c1ccc2c(c1)OCCO2 (stereo not given),-3.65%
7,Fc1ccc(CNCCn2cccn2)c(F)c1,8.59%
8,CC(C(=O)NCc1ccnc(N(C)C)c1)n1cncn1 (stereo not given),-9.7%
9,c1c[nH]c(CN2CCC3(CC2)COCCN(CCN2CCCC2)C3)c1,-3.86%
10,CCOc1ccccc1C(C(=O)O)N(C)Cc1cc(C)[nH]n1 (stereo not given),9.34%
11,Cc1noc(C)c1CNCC1CCN(CC(O)c2ccccc2)CC1 (stereo not given),-0.65%
12,COC(C)(C)Cn1ccnc1-c1cccc(C(C)N(C)C)c1 (stereo not given),-3.59%
13,O=C(O)c1ncccc1OCC(F)(F)F,-8.76%
14,Cc1csc(Nc2nccnc2C2CCCN2CC(N)=O)n1 (stereo not given),-20.8%
15,CCC(C)NC(=O)c1ccc(NC(=O)CCCn2cncn2)c(C)c1 (stereo not given),-10.7%
16,Cc1cn2c(n1)CCC(NC(=O)CCCOCc1ccccc1)C2 (stereo not given),-3.55%
17,CC(C)S(=O)(=O)N1C[C@@H](O)[C@H](N(C)Cc2ccc(F)cc2)C1,2.51%
18,Cc1ccccc1S(=O)(=O)N1CCCCC1c1ccn[nH]1 (stereo not given),12.1%
19,Cn1cc(CN2CCc3c(CNC(=O)C4CC4)cncc3C2)cn1,-5.43%
20,CCn1cnnc1CNc1nc(C)nc2scc(CC(C)C)c12,-3.17%
21,CC(C)Oc1ncccc1CNC(=O)N1CCC1,-7.6%
22,CC(C)CNC(=O)Cn1ccc2ccccc21,-43.4%

row,SMILES,cytotoxicity at 10 µM
1,Cc1cc(C(=O)N2CCCC(C)C2)ccc1NCc1nc(C2CC2)no1 (stereo not given),-8.38%
2,O=C(O)CCn1ccc2cc(Br)ccc21,10.7%
3,CC(C)n1nccc1C(=O)N1CCC(c2nnsc2S(C)(=O)=O)CC1,-0.88%
4,CC(C)(C)C(=O)NCCNCc1ccc(Cl)c2cccnc12,-11.4%
5,CC1c2ncc(Cn3cncn3)n2CCN1C(=O)Cc1cccs1 (stereo not given),7.89%
6,COCCNC(=O)[C@@]12CCO[C@@H]1CCN(Cc1ccc(OC)cc1)C2,-77.8%
7,Cc1nnc(CN2C[C@H](NC(=O)CC3CCCC3)[C@@H](C3CC3)C2)s1,-42.4%
8,Cc1nc(CN2CCO[C@@H]3CN(C(=O)CC4CC4)CC[C@@H]3C2)cs1,3.79%
9,O=C(NCc1cccnc1)C1=NN(c2ccccc2)C(=O)CN1,12.3%
10,CC(C)(C)C(=O)NS(=O)(=O)c1ccc(C#N)cc1C(F)(F)F,-7.52%
11,Cc1cc(Oc2ccccc2)nc(C2CCN(CCO)CC2)n1,-1.99%
12,Cc1cc(N2CCC(N(C)C(=O)c3ccc(C#N)cc3)CC2)nc(C)n1,26.7%
13,CC1CCN(S(=O)(=O)c2cccnc2)c2ccccc2S1 (stereo not given),5%
14,Cc1cc(C(=O)N2CCCCC2)ccc1NS(C)(=O)=O,-1.4%
15,CC(C)NC(=O)c1ccc(NC(=O)NC(C)c2ccccn2)cc1 (stereo not given),9.44%
16,Cc1noc(C(C)C)c1C(=O)NCC(c1cccs1)N(C)C (stereo not given),-14.5%
17,CCn1nc(CC(C)C)cc1C(=O)NCc1c(C)cc(C)nc1OC,1.66%
18,Cc1noc(C)c1CN1CCn2cc(CNc3ccccn3)nc2C1,-1.38%
19,O=C(NCCNC1CCCCC1)c1cccs1,-12.7%
20,Cn1c(C(=O)NC(Cc2ccsc2)c2cccnc2)cc(=O)n(C)c1=O (stereo not given),2.61%
21,COCC(=O)N1CCC2(C1)c1ccccc1S(=O)(=O)N2CC1CC1 (stereo not given),4.39%
22,CCN1CCC2(CC1)CC(NCc1cccs1)c1ccccc1O2 (stereo not given),-11.6%

row,SMILES,cytotoxicity at 10 µM
1,Nc1nnc(SCC(=O)c2cc3c(cc2Cl)NC(=O)C3)s1,-0.139%
2,CO[C@H]1CO[C@@]2(CCCN(C(=O)N(C)C)C2)C1,-97.4%
3,NC(=O)c1c(SCCN2CCOCC2)sc2c(O)cc(=O)[nH]c12,1.17%
4,O=C(c1ccc(S(=O)(=O)NCCc2ccccn2)cc1)N1CCCC1,13.2%
5,COc1cccc(Cn2ncnc2CNC(C)=O)c1,0.15%
6,CS(=O)(=O)N1C[C@H]2CC[C@@H](C1)N(C(=O)CCc1ccsc1)C2,14.3%
7,CN(Cc1nnc(C2CC2)n1C)C1CCN(CCc2cnn(C)c2)C1 (stereo not given),-4.02%
8,C=Cc1cccc(CN2C[C@@H](CN(C)CC)[C@@H](CO)C2)c1,-6.63%
9,Cc1cccc2c1nc(CCO)n2-c1ccc(C(=O)N2CCOCC2)o1,3.69%
10,CCNc1ncc(C(=O)NC2CCC(n3cnnc3)CC2)cn1 (stereo not given),9.45%
11,CC(C)CC(=O)N1CCC2(CC1)[C@@H]1CN(C(=O)N(C)C)C[C@@H]1C(=O)N2C,4.85%
12,CCC(CC)c1cc(C(=O)N2CCCC(n3cncn3)C2)on1 (stereo not given),-13.1%
13,CCCC1c2cccn2CCN1C(=O)c1cc(CC)no1 (stereo not given),-14.9%
14,O=C(NCC1CC1)c1cc(Br)cnc1N1CCCCC1,3.1%
15,Cc1nc(CN[C@H]2CCCN(C(=O)OC(C)(C)C)C2)cs1,0.577%
16,CCS(=O)(=O)N1CCC2(CC(=O)N(c3cccc(C)c3)C2)C1 (stereo not given),-7.79%
17,Cc1cc2c(cc1CNC(Cc1cccs1)c1nccs1)OCO2 (stereo not given),6.76%
18,CNc1nc(C)c(C(=O)N2C[C@@H]3CC[C@H]2CN(c2cnccn2)C3)s1,13.6%
19,Cc1nn(CC(=O)N2CCN(Cc3cnn(C)c3C)CC2)cc1Cl,-3.22%
20,Cc1nonc1NC(=O)CCn1cc(Br)ccc1=O,0.297%
21,CNC(=O)c1cc2c(nc1N(C)C)CCN(S(=O)(=O)CC(C)C)CC2,-3.85%
22,Cn1cc(CN2CCCC3(CCN(c4nncs4)C3)C2)cn1 (stereo not given),5.41%

row,SMILES,cytotoxicity at 10 µM
1,O[C@@H]1C[C@@H](c2nc(Cc3ccccc3)no2)N(Cc2ncc[nH]2)C1,2.63%
2,Cc1cc(C(=O)NC(C)Cc2ccccc2Cl)n(C)n1 (stereo not given),2.8%
3,NC(=O)c1cc(-c2cccc(C(=O)O)c2)cs1,2.77%
4,CC(CN1CCCC1=O)NC(=O)c1cc(=O)[nH]c2ccc(Cl)cc12 (stereo not given),-7.14%
5,Cc1noc(CNc2ccc(OC(F)F)cc2OC(F)F)n1,1.85%
6,Cc1nn(C)c(C)c1NC(=O)Nc1cccnc1N1CCCC1,7.31%
7,Cn1cc(C(=O)NCC2CCN(C(=O)NCC(F)(F)F)CC2)cn1,-3.68%
8,Cc1ccc([C@H]2CN(C(=O)C3CCC3)C[C@@H]2N)o1,7.95%
9,CC(C)n1ncc2c1NC(=O)CC2c1ccccc1Cl (stereo not given),33.5%
10,Cc1cc(CNC(=O)C2CCC(=O)N(Cc3ccccc3F)C2)on1 (stereo not given),-5.26%
11,CCc1sc(C(=O)Nc2cnn(CC(N)=O)c2)cc1C,-2.68%
12,CC(C)C(=O)N1CCCC2(CC(C(=O)NCc3cccnc3)=NO2)C1 (stereo not given),-2.77%
13,O=C(C1CCOC1)N1CCc2ncnc(C3CC3)c2CC1 (stereo not given),-2.62%
14,Cc1c(NCCO)cccc1OC1CCCC1,3.1%
15,Cc1cc(C[C@@H]2COC[C@@H]2NC(=O)CN2CCCC2)on1,-30.2%
16,Cn1ccnc1C(=O)N1CCC(Cn2cc(-c3ccsc3)nn2)CC1,-6.46%
17,COc1ccc(CNC(=O)NC2CCN(CC3CCCC3)CC2)cn1,-8.01%
18,Cc1noc(C(C)C)c1C(=O)NCc1cccc(CN(C)C)c1,-8.23%
19,COc1ccc2c(c1)c(C(=O)Nc1nnn[nH]1)cn2C,-1.33%
20,COC(=O)C1=C(C)N=C2SCC(=O)N2C1c1cnn(C)c1C (stereo not given),4.01%
21,CS(=O)(=O)N1CCOCC2(CCN(C(=O)c3ccco3)CC2)C1,4.29%
22,COC(=O)[C@H]1CN(C(=O)NC(C)C)CCN1C(=O)c1cccs1,-0.832%

row,SMILES,cytotoxicity at 10 µM
1,Cc1ccccc1-c1noc(CN2CC(n3cccn3)C2)n1,-4.21%
2,Cc1nc(CN2CCN(CCOc3ccc(C(C)C)c(C)c3)CC2)no1,-11.2%
3,c1cc(CN2C[C@H](OCC3CCOCC3)[C@H]3COC[C@H]32)co1,-4.8%
4,CCc1cnc(N)nc1N[C@@H](C)c1ncccc1C,-3.94%
5,Cc1nc2c(c(N3CC=CC3)n1)CCN(c1ncccc1C(N)=O)CC2,-10.2%
6,CO[C@@H]1CC[C@@H](NC(=O)c2ccc(OCCN3CCCC3)cc2)[C@H]1O,-3.83%
7,O=c1[nH]c2ncccc2n1C1CCNCC1,11.5%
8,CC(C)N1[C@H](Cn2cccn2)C[C@@H]2CN(Cc3ccoc3)CC[C@@H]21,-153%
9,CN(Cc1ccccc1OC(F)(F)F)C(=O)C1CCCN(C(N)=O)C1 (stereo not given),7.59%
10,CC(C)c1nnc2n1CCN(Cc1cc(Cl)c3c(c1)OCO3)C2,0.0723%
11,O=C(c1ccoc1)N1CCn2nc(CN3CCSCC3)cc2C1,-57.8%
12,CS(=O)(=O)c1nnc(NC(=O)CCc2cccc(Cl)c2)[nH]1,-20.4%
13,Cc1cc(CC(C)Nc2ncnc3cccc(F)c23)[nH]n1 (stereo not given),26.4%
14,CN(C)Cc1cnc(C2CCN(C(=O)c3cccc(F)c3)C2)[nH]1 (stereo not given),2.54%
15,CCc1ccc(C(=O)N2CCCC2c2nnc3n2CCCCC3)o1 (stereo not given),10.9%
16,CS(=O)(=O)Nc1ccc(-n2c(CCCO)nc3ccccc32)cn1,-3.14%
17,COC(=O)CCNC(=O)c1cccc(C(=O)N(C)c2ccccc2)c1,-2.69%
18,N#Cc1cccc(CN2CCN(C(=O)C3CCC3)[C@@H]3CS(=O)(=O)C[C@@H]32)c1,-3.49%
19,CN(C)C(=O)CN1CCC2(C1)CN(CC1CCOC1)C2 (stereo not given),8.43%
20,O=C(NCC(F)(F)F)C1CSCN1S(=O)(=O)c1ccccc1F (stereo not given),-16.3%
21,COc1ccsc1C(=O)N1CCCN(Cc2cscn2)CC1,-9.12%
22,COC(=O)C1CN(CC(=O)Nc2ccccc2Cl)c2ccccc21 (stereo not given),14.3%
